Only some compounds are listed: those with a hit (about 4.1% of all), similar ones and a draw of the others.
T cruzi inh – blocks replication of Trypanosoma cruzi; T. cruzi beta-gal in NIH3T3, luminescence, 90 h; inhibition, % (no concentration beside the values); 300,000 compounds, 1.4% hits; AID 1885;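 active means mean inhibition across valid replicates above about 55%, limit read from the data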;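 further: signal also drops with host cell toxicity which is not excluded here; higher percent means less beta-gal luminescence so fewer parasites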
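Read-out: Parasite load inhibition, % | Test system: Mouse NIH/3T3 fibroblasts infected with β-gal-expressing T. cruzi Tulahuen C4 | Amount: 5,000 cells/well | Medium: DMEM, 2% fetal bovine serum | Signal: GalScreen β-gal luminescence, detergent lysis, 60 min | Timing: 3 h attach, ≥90 h co-culture | Also added: Tulahuen C4 trypomastigotes, 5000/well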
MEKK2mut PB1 HTS – signal of MEK5 binding to mutant human MEKK2 PB1 domain; 290,000 compounds, 0.35% hits; percent response, % at 10 µM; AID 1530; bead flow cytometry, Alexa488-MEK5 binding to MEKK2 mutant; in the data active means percent response above about 24%, passing the limit was not always enough
DNA FID counter – counter-screen for HCV NS3 helicase inhibitors: DNA intercalator displacement; DNA fluorescent intercalator displacement, fluorescence; inhibition, % at 7.9 µM; 290,000 compounds, 0.17% hits; AID 1845; in the data active means inhibition above about 37%;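 further: higher means more ethidium bromide displaced from hairpin DNA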
MEKK2wt PB1 HTS – raises or lowers MEK5 binding to wildtype human MEKK2 PB1 domain. bead flow cytometry, Alexa488-MEK5 binding to MEKK2 WT; actives lie on both sides. 290,000 compounds, 1.1% hits. binding response (% of control), % at 10 µM. Q9Y2U5; in the data active means binding response below about 67% or above about 130%
NS3 helicase inh – inhibitors of Hepatitis C virus NS3 helicase; NS3 helicase DNA unwinding, Cy5 molecular beacon fluorescence; inhibition, % at 10.9 µM; 290,000 compounds, 0.56% hits; AID 1800;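 active means inhibition above the mean of all tested compounds plus 3 SD, set per campaign, cut at about 35% in these data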
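Assay system: hepatitis C virus NS3 helicase domain fragment enzyme. Also added: annealed dual-labelled DNA beacon duplex, ATP-started. Timing: 1 h reaction at 25 °C, ATP-initiated. Technique: Cy5 fluorescence at 0 and 60 min, beacon hairpin quenching. Evaluation: % inhibition of unwinding. Replication: one well per compound.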
MEKK3 PB1 HTS – raises or lowers MEK5 binding to the human MEKK3 PB1 domain; bead-based flow cytometry, Alexa488-MEK5 binding to MEKK3; actives lie on both sides; 0 = blocked by unlabeled MEK5, 100 = vehicle; AID 1529; 290,000 compounds, 1.4% hits; binding response (% of control), % at 10 µM;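 active means binding response more than 3 SD above or below the average of its plate-row segment, actives on both sides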;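 further: Alexa488 bead fluorescence after subtracting the streptavidin-only scavenger bead signal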
Target sequence (Q99759 whole entry, looked up, the tested form may be a part): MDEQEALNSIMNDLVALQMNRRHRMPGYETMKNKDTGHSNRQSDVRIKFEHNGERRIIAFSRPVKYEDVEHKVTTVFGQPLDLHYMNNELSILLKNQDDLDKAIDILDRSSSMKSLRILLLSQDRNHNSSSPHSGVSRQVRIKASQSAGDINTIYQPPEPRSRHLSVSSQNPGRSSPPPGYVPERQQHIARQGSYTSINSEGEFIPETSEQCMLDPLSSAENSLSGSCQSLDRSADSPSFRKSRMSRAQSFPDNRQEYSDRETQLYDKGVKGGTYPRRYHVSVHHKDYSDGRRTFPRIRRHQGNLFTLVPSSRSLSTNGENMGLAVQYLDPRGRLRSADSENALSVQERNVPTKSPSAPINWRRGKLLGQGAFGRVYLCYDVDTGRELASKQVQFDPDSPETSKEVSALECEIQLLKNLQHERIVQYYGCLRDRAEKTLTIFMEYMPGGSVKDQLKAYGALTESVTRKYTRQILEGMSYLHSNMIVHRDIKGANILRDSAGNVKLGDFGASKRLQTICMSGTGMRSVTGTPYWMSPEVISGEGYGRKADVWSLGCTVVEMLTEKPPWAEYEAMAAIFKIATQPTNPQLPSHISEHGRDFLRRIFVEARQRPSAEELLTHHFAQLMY
MEKK2wt confirm – raises or lowers MEK5 binding to wildtype human MEKK2, retest. binding response (% of control), % at 10 µM. AID 1892. 5,900 compounds, 2.4% hits. shares compounds with MEKK3 PB1 HTS. bead flow cytometry, Alexa488-MEK5 binding to MEKK2 WT; actives lie on both sides; in the data active means binding response below about 16% or above about 210%; inactive means in between
MEKK2mut-MEK5 – signal of MEK5 binding to mutant human MEKK2, retest; shares compounds with MEKK3 PB1 HTS; bead flow cytometry, Alexa488-MEK5 binding to MEKK2 mutant; percent response, % at 10 µM; 5,900 compounds, 2% hits; AID 1893; in the data active means percent response mostly above about 71%, no sharp cut-off; inactive means mostly below about 38%;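 further: higher means compound restores mutant binding toward wildtype level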
MEKK3 confirm – MEKK3-MEK5 PB1 inhibition, single concentration confirmation; shares compounds with MEKK3 PB1 HTS; bead flow cytometry, Alexa488-MEK5 binding to MEKK3; hits give low values; 5,900 compounds, 1.8% hits; binding response (% of control), % at 10 µM;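 active means binding response below 72% of control, or above a set upper limit, though filed actives all read lower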
Hits are given with their value; . = inactive; / = no result shown; [ ] = another dose, or the depositor's remark.

SMILES	T cruzi inh	MEKK2mut PB1 HTS	DNA FID counter	MEKK2wt PB1 HTS	NS3 helicase inh	MEKK3 PB1 HTS	MEKK2wt confirm	MEKK2mut-MEK5	MEKK3 confirm
CCN1CCN(c2cc(C)c3cc(NC(=O)c4cc(OC)cc(OC)c4)ccc3n2)CC1	.	.	.	139	.	.	.	.	.
Cc1cc(C)n(CCNS(=O)(=O)c2ccccc2)n1	.	.	.	.	.	.	/	/	/
CCc1ccc(CNCc2ccc(OCC(O)CN(C)Cc3ccccc3)cc2)nc1 (stereo unspecified)	.	59.0	.	170.0	.	.	.	.	.
CN1CCN(c2ccc(S(=O)(=O)N3CCOCC3)cc2NC(=O)COc2ccc(F)cc2Cl)CC1	.	.	.	.	.	.	/	/	/
C/C(Cc1ccccc1)=N\NC(=O)CNC(=O)c1ccccc1Br	.	.	.	.	.	.	/	/	/
CCc1nc(C)ccc1OC(=O)C12CC3CC(CC(C3)C1)C2	.	.	.	138	.	.	.	.	.
O=C(Nc1cc([N+](=O)[O-])ccc1F)C1CC1	.	.	.	.	.	130.0	.	.	.
C#CCOCCOCCOCCNc1nc(N2CCN(C(=O)[C@H]([C@@H](C)CC)n3cc([C@@H](N)CO)nn3)CC2)nc(N2CCN(C(=O)[C@H](Cc3cc4ccccc4[nH]3)n3cc([C@@H](N)C(C)CC)nn3)CC2)n1 (stereo partly specified)	.	56.0	40.9	181.0	.	.	.	87.0	.
CCOC(=O)CCC(NC(=O)CCCCC(=O)NC(CCC(=O)OCC)C(=O)OCC)C(=O)OCC (stereo unspecified)	.	.	.	.	.	130	.	.	.
O=C(N/N=C/c1ccc([N+](=O)[O-])o1)c1cn(-c2ccccc2)nc1-c1ccccc1	60	.	.	.	.	139	.	.	.
CC(C)(C)N/C=C(\C#N)S(=O)(=O)c1ccc(Br)cc1	.	.	.	.	.	.	/	/	/
O=C(COC(=O)[C@@H]1CC(O)CN1S(=O)(=O)c1ccc2c(c1)OCCO2)NCc1ccc(F)cc1 (stereo partly specified)	.	.	.	.	.	.	/	/	/
CCCCCCOc1ccc(/C(C)=N/NC2=NCCN2)cc1	.	36	.	204	.	.	.	.	.
COc1nccnc1NS(=O)(=O)c1ccc(NC(=S)NC(=O)c2ccc(F)c(F)c2)cc1	.	.	.	.	.	154	.	.	.
CCOC(=O)c1ccc(NC(=S)Nc2ccccc2)cc1	.	.	.	.	.	64.0[inhibitor]	.	.	.
O=C1c2ccc([N+](=O)[O-])cc2C(=O)N1Cc1cccnc1	.	25	.	.	.	.	.	.	.
Cc1ccc(Cc2c(C)nc3nc(SCC(=O)NCc4ccco4)nn3c2C)cc1	.	.	.	.	.	122	.	.	.
COc1ccc(N(CC(=O)N2CCN(c3ccc(F)cc3)CC2)S(=O)(=O)c2c(C)n[nH]c2C)cc1	.	.	.	.	.	128.0	.	.	.
CN1CCN(c2nc(-c3ccccc3O)nc3ccccc23)CC1	.	.	.	.	.	.	/	/	/
Cc1[nH]n(-c2ccc([N+](=O)[O-])cc2)c(=O)c1C=NCCN1CCN(C(=O)c2cccc(F)c2)CC1	.	.	.	.	.	127	.	.	.
O=C(NC1CC1)c1sc2ccccc2c1Cl	.	.	.	.	.	.	/	/	/
O=C(NC1CCCN(CCc2ccccc2)C1)c1c[nH]c2ccccc12 (stereo unspecified)	.	.	.	.	.	.	/	/	/
NC1=NC[C@H](Cc2ccc(O)cc2)N1CCCCC1CCCCC1	60	.	/	184[inhibitor]	/	.	.	.	.
COc1ccc(CC(=O)NCC2CCCN(Cc3cccc(SC)c3)C2)cc1 (stereo unspecified)	.	.	.	.	.	.	/	/	/
Cc1[nH]n(-c2ccc([N+](=O)[O-])cc2)c(=O)c1C=NCCN1CCN(C(=O)c2ccc(F)cc2)CC1	.	/	.	/	.	/	/	/	/
SMILES	T cruzi inh	MEKK2mut PB1 HTS	DNA FID counter	MEKK2wt PB1 HTS	NS3 helicase inh	MEKK3 PB1 HTS	MEKK2wt confirm	MEKK2mut-MEK5	MEKK3 confirm
CCc1cc(=O)oc2cc3occ(-c4ccc(OC)c(F)c4)c3cc12	.	.	.	.	.	.	/	/	/
Cc1cccc2cc(/C=N/NC(=O)[C@H]3C[C@@H]3c3ccccc3)c(Cl)nc12	.	.	.	.	.	.	/	/	/
CCN(CC)CCN1C(=O)c2cccc3cc(N)cc(c23)C1=O	.	.	.	.	.	.	/	/	/
CN1CCN(c2ccccc2NC(=O)c2ccc(-c3ccc(Cl)cc3Cl)o2)CC1	55	.	.	156	.	.	.	.	.
O=C(CCCOc1ccccc1)NCCc1nc2ccccc2[nH]1	.	.	.	.	.	74.0[inhibitor]	.	.	.
O=S(=O)(NC1CCCCC1Nc1ccccc1)c1ccccc1 (stereo unspecified)	.	.	.	.	.	128.0	.	.	71.0
Cc1cc(C)c(S(=O)(=O)N(C)CC(=O)NCCCn2ccnc2)c(C)c1	.	.	.	.	.	.	/	/	/
CC(C)CN(C(=O)COc1ccc(-c2nnco2)cc1)C1CCS(=O)(=O)C1 (stereo unspecified)	.	.	.	.	.	.	/	/	/
CCOC(=O)CSc1nc2nc(C)cc(C)n2n1	.	.	.	.	.	.	/	/	/
COc1ccc(C(=O)Nc2ccccc2C(=O)NCCCn2ccnc2)cc1	.	.	.	.	.	122.0	.	.	.
O=S(=O)(NCc1ccco1)c1cccc(S(=O)(=O)N2CCOCC2)c1	.	.	.	2.0[inhibitor]	.	2.0[inhibitor]	.	.	.
C=CCn1c(=O)c2c3c(sc2n2c(Nc4ccccc4)nnc12)CCCC3	.	.	.	13.0[inhibitor]	.	10.0[inhibitor]	.	.	.
CC(=O)Nc1cccc(C(=O)Oc2cccc(C)c2)c1O	.	.	.	16[inhibitor]	.	9.0[inhibitor]	.	.	.
CCN1CCN(c2cc(C)c3cc(NC(=S)N4CCN(c5ccccc5F)CC4)ccc3n2)CC1	.	.	.	148	.	.	.	.	.
CCN(CC)c1nc(C(F)(F)F)nc2c1nnn2Cc1ccccc1	.	.	.	.	.	.	/	/	/
CCN(C(=O)COC(=O)c1cc(-c2ccc3cc(OC)ccc3c2)nc2ccccc12)C1CCS(=O)(=O)C1 (stereo unspecified)	.	.	.	.	.	.	/	/	/
C/C(=N\Nc1nc2ccccc2[nH]1)c1ccccn1	.	.	.	.	.	.	/	/	/
O=C(Nc1ccc(Cl)c(C(F)(F)F)c1)NC1CC2CCCC(C1)N2Cc1ccccc1 (stereo unspecified)	.	.	.	215	.	.	.	.	.
Cc1cccc(NC(=O)CSc2nnc(CNC(=O)c3ccco3)n2C)c1C	.	/	/	/	/	/	/	/	/
